This is an account of results in ChEMBL document CHEMBL4732262, “Identification of two novel thiophene analogues as inducers of autophagy mediated cell death in breast cancer cells” (Bioorg Med Chem, 2021).

Assay [1] has as its system MCF7. The assay can be described thus: Cytotoxicity against human MCF7 cells assessed as reduction in cell viability after 24 hrs by MTT assay. The note with it: MCF7, 24 h. The class given is functional, cell-based. In a few lines:
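Cells seeded ~5 × 10^3 per well in 96-well plates, exposed to 0–40 µM for 24 h. MTT added at 0.5 mg/ml for 3 h, formazan dissolved in DMSO, absorbance read at 540 nm. IC50 taken from plotted curves. Duplicate wells, two independent repeats. MCF7 grown in DMEM, MDA-MB-231 in RPMI, both with 10% FBS at 37 °C and 5% CO2.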
In general terms: Formazan colour is commonly taken as a measure of viable cells.

The test system of assay [2] is MCF7. The assay can be described thus: Induction of apoptosis in human MCF7 cells assessed as late apoptotic cells at 2.5 uM after 24 hrs by annexin V-FITC/Propidium iodide staining based flow cytometric analysis (reference value: 0.2%). It is filed as functional. On the technique in general: In flow cytometry, cells or beads pass a laser one at a time.
Assay [3] deals with MCF7. Nature of the assay: Induction of apoptosis in human MCF7 cells assessed as increase in cell death at 2.5 uM after 24 hrs by EtBr/AO staining based fluorescence microscopic method relative to tanshinone-2A. The class given is functional. In a few lines: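 MCF7 cells (~5 × 10^4 per well, on coverslips) were left untreated (DMSO control) or treated at 2.5 µM for 24 h. Cells were PBS-washed, stained with 1:1 EtBr/AO (0.4 mg/ml each), washed and mounted, then viewed by fluorescence microscopy (480 nm excitation, 515-530 nm barrier filter). 200 cells per sample were scored apoptotic, necrotic or viable; percentages were taken relative to live cells.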

For assay [4], the system named is MCF7. Nature of the assay: Induction of apoptosis in human MCF7 cells at 2.5 uM after 24 hrs by annexin V-FITC/Propidium iodide staining based flow cytometric analysis relative to tanshinone-1. The class given is functional.
Assay [5] deals with MCF7. The assay can be described thus: Induction of apoptosis in human MCF7 cells at 2.5 uM after 24 hrs by annexin V-FITC/Propidium iodide staining based flow cytometric analysis relative to tanshinone-2A. It is filed as functional.
In assay [6] the test system is MDA-MB-231. Nature of the assay: Induction of apoptosis in human MDA-MB-231 cells at 2.5 uM after 24 hrs by annexin V-FITC/Propidium iodide staining based flow cytometric analysis relative to tanshinone-1. It is filed as functional.
In assay [7] the test system is MDA-MB-231. The assay can be described thus: Induction of apoptosis in human MDA-MB-231 cells at 2.5 uM after 24 hrs by annexin V-FITC/Propidium iodide staining based flow cytometric analysis relative to tanshinone-2A. The class given is functional.
Assay [8] has as its system MCF7. Nature of the assay: Induction of apoptosis in human MCF7 cells assessed as change in Bcl-xL protein expression at 2.5 uM after 24 hrs by Western blot analysis. It is filed as functional, cell-based. The method in brief:
(§1)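 MCF7 or MDA-MB-231 cells given 2.5 µM or DMSO for 24 h, then lysed in RIPA buffer. Immunoblots probed overnight at 4 °C, followed by infrared-labelled secondary antibody for 1 h at 37 °C. Bands imaged and quantified densitometrically, with GAPDH as loading control. Representative of two independent experiments.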
Background: Immunoblotting shows a protein as a band on a membrane.

For assay [9], the system named is MCF7. Nature of the assay: Induction of autophagy in human MCF7 cells assessed as increase in LC3-2 to LC3-1 protein ratio at 2.5 uM after 24 hrs by Western blot analysis. The class given is functional, cell-based. In a few lines: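 MCF7 cells (~5 × 10^6) left untreated (DMSO control) or exposed to 2.5 µM compound for 24 h. Lysed in RIPA buffer, probed overnight at 4 °C, then given infrared-tagged secondary antibodies for 1 h at 37 °C and imaged by infrared scanning. LC3-II/I ratio and p62 taken by densitometry with GAPDH as loading control. Two independent experiments.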

Assay [10] has as its system MCF7. Nature of the assay: Induction of autophagy in human MCF7 cells expressing GFP tagged LC3-2 assessed as increase in […] puncta formation at 2.5 uM after 24 hrs by confocal microscopic analysis. It is filed as functional, cell-based. The method in brief: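 MCF7 cells (~1 × 10^6) at 70% confluency on glass-bottom dishes were transiently transfected with GFP-LC3 (Lipofectamine 3000). 24 h later they received 2.5 µM compound or DMSO for another 24 h. Nuclei were stained with Hoechst 33342 and lysosomes with LysoTracker Red DND-99, then imaged by live-cell confocal microscopy. LC3 puncta were counted in at least 10 cells from 3 fields. Two independent experiments.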

Assay [11] has as its system MCF7. The assay can be described thus: Induction of autophagy in human MCF7 cells assessed as increase in CHOP mRNA expression at 2.5 uM after 24 hrs by RT-PCR analysis. The class given is functional, cell-based.
Assay [12] deals with MCF7. The assay can be described thus: Induction of autophagy in human MCF7 cells assessed as increase in ATG16L2 mRNA expression at 2.5 uM after 24 hrs by RT-PCR analysis. The class given is functional, cell-based. In a few lines:
(§2)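 MCF7 cells given 2.5 µM or DMSO for 24 h. Total RNA extracted with TRIzol and reverse-transcribed, then SYBR Green qPCR across 34 autophagy-regulatory genes (95 °C 10 min; 40 cycles of 95 °C 15 s and 60 °C 1 min). Relative expression by 2^-ΔΔCt against housekeeping genes and DMSO control, shown as log2. Two independent experiments.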

Assay [13] has as its system MCF7. Nature of the assay: Induction of autophagy in human MCF7 cells assessed as increase in GABARAPL1 mRNA expression at 2.5 uM after 24 hrs by RT-PCR analysis. The class given is functional, cell-based. In a few lines:
as §2

Assay [14] has as its system MCF7. Nature of the assay: Induction of autophagy in human MCF7 cells assessed as increase in GABARAPL2 mRNA expression at 2.5 uM after 24 hrs by RT-PCR analysis. It is filed as functional, cell-based. The method in brief: as §2
For assay [15], the system named is MCF7. The assay can be described thus: Induction of autophagy in human MCF7 cells assessed as increase in GADD34 mRNA expression at 2.5 uM after 24 hrs by RT-PCR analysis. It is filed as functional, cell-based.
Assay [16] has as its system MCF7. The assay can be described thus: Induction of autophagy in human MCF7 cells assessed as increase in GADD34 protein expression at 2.5 uM after 24 hrs by Western blot analysis. It is filed as functional, cell-based. In a few lines:
as §1

In assay [17] the test system is MCF7. Nature of the assay: Induction of apoptosis in human MCF7 cells assessed as increase in cleaved-PARP protein expression after 24 hrs by Western blot analysis. It is filed as functional, cell-based. The note with it: dose 1.25-5 µM.
Assay [18] deals with MCF7. The assay can be described thus: Induction of autophagy in human MCF7 cells assessed as increase in LC3-2 conversion level after 24 hrs by Western blot analysis. It is filed as functional, cell-based. To be noted: dose 1.25-5 µM. The method in brief:
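MCF7 cells exposed for 24 h to 0, 1.25, 2.5 or 5 µM. Western blot with GAPDH as loading control. LC3-II/I ratio obtained by densitometry. At least two independent experiments.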

Assay [19] relates to MCF7. Nature of the assay: Cytotoxicity against human MCF7 cells assessed as reduction in cell viability at 25 to 100 uM after 24 hrs in presence of chloroquine by MTT assay. The class given is functional, cell-based. To be noted: dose 25-100 µM. The method in brief: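 ~0.5 × 10^5 cells per well in six-well plates given 2.5 µM test agent together with chloroquine at 25, 50 or 100 µM, 24 h at 37 °C in humidified CO2. Viability read by MTT. Duplicate assays from two independent experiments, shown with SD.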

Assay [20] deals with MCF7. The assay can be described thus: Induction of autophagy in human MCF7 cells assessed as LC3-2 to LC3-1 protein ratio at 1.25 uM after 24 hrs by Western blot analysis (reference value: 0.22 to 0.8). The class given is functional.
For assay [21], the system named is MCF7 (Homo sapiens). Nature of the assay: Induction of apoptosis in human MCF7 cells assessed as increase in cell death at 2.5 uM after 24 hrs by EtBr/AO staining based fluorescence microscopic method.
The test system of assay [22] is MCF7 (Homo sapiens). Nature of the assay: Induction of apoptosis in human MCF7 cells assessed as increase in cell death at 2.5 uM after 24 hrs by EtBr/AO staining based fluorescence microscopic method relative to tanshinone-2A.

Active and inactive are the calls of the source. The calls are words filed in the database; no cut-off is given here.

Consider `O=C1C(=O)c2ccsc2-c2ccccc21`, for which, in the assay with MCF7 [1], the IC50 was determined as 1940 nM. Further, the Activity in the assay with MCF7 [2] is 19.1%; in the assay on MCF7 [17], “Dose-dependent effect”; in the assay with MCF7 [18] it was “Dose-dependent effect”. In addition, the “fold change (FC)” value is listed as 2 in the assay with MCF7 [3]; “>=2” in the assay with MCF7 [4]; “>=2” in the assay on MCF7 [5]; “>=2” in the assay on MDA-MB-231 [6]; “>=2” in the assay with MDA-MB-231 [7]; 2 in the assay on MCF7 (Homo sapiens) [22]. The outcome in the assay on MCF7 [8] and with MCF7 [19] was inactive. Moreover, the result in the assay with MCF7 [9], with MCF7 [10], with MCF7 [11], in the assay on MCF7 [12], in the assay on MCF7 [13] and with MCF7 [14] was Active. Besides, the result with MCF7 [15], in the assay with MCF7 [16] and with MCF7 (Homo sapiens) [21] was Active. The Ratio in the assay on MCF7 [20] came out at 10.2.
On to `O=C1C(=O)c2sccc2-c2ccccc21`, for which the IC50 in the assay on MCF7 [1] was 1860 nM. For the same molecule, the Activity in the assay with MCF7 [2] was 23.5%; in the assay with MCF7 [17], “Dose-dependent effect”; with MCF7 [18], “Dose-dependent effect”. In addition, the “fold change (FC)” value in the assay with MCF7 [3] is recorded as 2; with MCF7 [4], “>=2”; in the assay with MCF7 [5] it was “>=2”; in the assay on MDA-MB-231 [6] it was “>=2”; in the assay on MDA-MB-231 [7] it was “>=2”; in the assay with MCF7 (Homo sapiens) [22] it was 2. The outcome with MCF7 [8] and with MCF7 [19] was inactive. The outcome in the assay with MCF7 [9], in the assay with MCF7 [10], in the assay on MCF7 [11], with MCF7 [12], in the assay on MCF7 [13] and in the assay on MCF7 [14] was Active. Moreover, the result with MCF7 [15], in the assay on MCF7 [16] and in the assay with MCF7 (Homo sapiens) [21] was Active. Besides, the Ratio in the assay with MCF7 [20] is recorded as 0.53.

The IC50 is the concentration needed to halve the response being measured.
